Converted amounts (≈) assume the structure as drawn. The source made the active and inactive calls. The rule behind the calls is not given here.
How the values were obtained:
[1] = test system: Aspergillus niger; assay: Antifungal activity against Aspergillus niger ATCC 1004 at pH 7 after 5 days in absence of 10% beef serum; format: functional; conditions: Aspergillus niger, ATCC 1004, 120 h; read-out: MIC
In short: (§1)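 Agar-dilution MIC in Sabouraud dextrose agar at pH 5.6 or 7.0, with or without 10% beef serum. Plates were incubated at 28 °C for 5 days. MIC is the lowest concentration (µg/mL) giving 100% inhibition. Steps were 1 µg/mL up to 10, 2 µg/mL from 10–20, and 10 µg/mL from 20–100; 100 µg/mL was the top level, and no inhibition there is scored as >100.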

[2] = test system: Trichophyton mentagrophytes; assay: Antifungal activity against Trichophyton mentagrophytes ATCC 9129 at pH 5.6 after 5 days in presence of 10% beef serum; format: functional; conditions: Trichophyton mentagrophytes, ATCC 9129, 120 h; read-out: MIC; in short: as §1
[3] = test system: Trichophyton mentagrophytes; assay: Antifungal activity against Trichophyton mentagrophytes ATCC 9129 at pH 5.6 after 5 days in absence of 10% beef serum; format: functional; conditions: Trichophyton mentagrophytes, ATCC 9129, 120 h; read-out: MIC; in short: as §1
[4] = test system: Candida albicans; assay: Antifungal activity against Candida albicans ATCC 10231 at pH 5.6 after 20 h in presence of 10% beef serum; conditions: ATCC 10231, 20 h
[5] = test system: Mucor mucedo; assay: Antifungal activity against Mucor mucedo ATCC 7941 at pH 5.6 after 20 h in presence of 10% beef serum; conditions: ATCC 7941, 20 h
[6] = test system: Aspergillus niger; assay: Antifungal activity against Aspergillus niger ATCC 1004 at pH 5.6 after 5 days in absence of 10% beef serum; format: functional; conditions: Aspergillus niger, ATCC 1004, 120 h; read-out: MIC; in short: as §1
[7] = test system: Mucor mucedo; assay: Antifungal activity against Mucor mucedo ATCC 7941 at pH 7 after 20 h in presence of 10% beef serum; conditions: ATCC 7941, 20 h
[8] = test system: Trichophyton mentagrophytes; assay: Antifungal activity against Trichophyton mentagrophytes ATCC 9129 at pH 7 after 5 days in absence of 10% beef serum; format: functional; conditions: Trichophyton mentagrophytes, ATCC 9129, 120 h; read-out: MIC; in short: as §1
[9] = test system: Aspergillus niger; assay: Antifungal activity against Aspergillus niger ATCC 1004 at pH 5.6 after 5 days in presence of 10% beef serum; format: functional; conditions: Aspergillus niger, ATCC 1004, 120 h; read-out: MIC; in short: as §1
[10] = test system: Candida albicans; assay: Antifungal activity against Candida albicans ATCC 10231 at pH 5.6 after 20 h in absence of 10% beef serum; conditions: ATCC 10231, 20 h
[11] = test system: Aspergillus niger; assay: Antifungal activity against Aspergillus niger ATCC 1004 at pH 7 after 5 days in presence of 10% beef serum; format: functional; conditions: Aspergillus niger, ATCC 1004, 120 h; read-out: MIC; in short: as §1
[12] = test system: Mucor mucedo; assay: Antifungal activity against Mucor mucedo ATCC 7941 at pH 5.6 after 20 h in absence of 10% beef serum; conditions: ATCC 7941, 20 h
[13] = test system: Mucor mucedo; assay: Antifungal activity against Mucor mucedo ATCC 7941 at pH 7 after 20 h in absence of 10% beef serum; conditions: ATCC 7941, 20 h
[14] = test system: Candida albicans; assay: Antifungal activity against Candida albicans ATCC 10231 at pH 7 after 20 h in absence of 10% beef serum; conditions: ATCC 10231, 20 h
[15] = test system: Candida albicans; assay: Antifungal activity against Candida albicans ATCC 10231 at pH 7 after 20 h in presence of 10% beef serum; conditions: ATCC 10231, 20 h
[16] = test system: Trichophyton mentagrophytes; assay: Antifungal activity against Trichophyton mentagrophytes ATCC 9129 at pH 7 after 5 days in presence of 10% beef serum; format: functional; conditions: Trichophyton mentagrophytes, ATCC 9129, 120 h; read-out: MIC; in short: as §1
[17] = test system: Candida albicans; assay: Antifungal activity against Candida albicans ATCC 10231 at <100 ug/ml at pH 5.6 after 20 h in absence of 10% beef serum
[18] = test system: Mucor mucedo; assay: Antifungal activity against Mucor mucedo ATCC 7941 at <100 ug/ml at pH 7 after 20 h in absence of 10% beef serum
[19] = test system: Candida albicans; assay: Antifungal activity against Candida albicans ATCC 10231 at <100 ug/ml at pH 7 after 20 h in absence of 10% beef serum
[20] = test system: Aspergillus niger; assay: Antifungal activity against Aspergillus niger ATCC 1004 at <100 ug/ml at pH 7 after 5 days in absence of 10% beef serum; format: functional, organism-based; in short: as §1
[21] = test system: Trichophyton mentagrophytes; assay: Antifungal activity against Trichophyton mentagrophytes ATCC 9129 at <100 ug/ml at pH 5.6 after 5 days in presence of 10% beef serum; format: functional, organism-based; in short: as §1
[22] = test system: Candida albicans; assay: Antifungal activity against Candida albicans ATCC 10231 at <100 ug/ml at pH 5.6 after 20 h in presence of 10% beef serum
[23] = test system: Aspergillus niger; assay: Antifungal activity against Aspergillus niger ATCC 1004 at <100 ug/ml at pH 7 after 5 days in presence of 10% beef serum; format: functional, organism-based; in short: as §1
[24] = test system: Mucor mucedo; assay: Antifungal activity against Mucor mucedo ATCC 7941 at <100 ug/ml at pH 7 after 20 h in presence of 10% beef serum
[25] = test system: Aspergillus niger; assay: Antifungal activity against Aspergillus niger ATCC 1004 at <100 ug/ml at pH 5.6 after 5 days in absence of 10% beef serum; format: functional, organism-based; in short: as §1
[26] = test system: Mucor mucedo; assay: Antifungal activity against Mucor mucedo ATCC 7941 at <100 ug/ml at pH 5.6 after 20 h in absence of 10% beef serum
[27] = test system: Trichophyton mentagrophytes; assay: Antifungal activity against Trichophyton mentagrophytes ATCC 9129 at <100 ug/ml at pH 7 after 5 days in presence of 10% beef serum; format: functional, organism-based; in short: as §1
[28] = test system: Candida albicans; assay: Antifungal activity against Candida albicans ATCC 10231 at <100 ug/ml at pH 7 after 20 h in presence of 10% beef serum
[29] = test system: Aspergillus niger; assay: Antifungal activity against Aspergillus niger ATCC 1004 at <100 ug/ml at pH 5.6 after 5 days in presence of 10% beef serum; format: functional, organism-based; in short: as §1
[30] = test system: Mucor mucedo; assay: Antifungal activity against Mucor mucedo ATCC 7941 at <100 ug/ml at pH 5.6 after 20 h in presence of 10% beef serum
[31] = test system: Trichophyton mentagrophytes; assay: Antifungal activity against Trichophyton mentagrophytes ATCC 9129 at <100 ug/ml at pH 7 after 5 days in absence of 10% beef serum; format: functional, organism-based; in short: as §1

Row | SMILES | MIC [1] [µg/mL] | MIC [2] [µg/mL] | MIC [3] [µg/mL] | MIC [4] [µg/mL] | MIC [5] [µg/mL] | MIC [6] [µg/mL] | MIC [7] [µg/mL] | MIC [8] [µg/mL] | MIC [9] [µg/mL] | MIC [10] [µg/mL] | MIC [11] [µg/mL] | MIC [12] [µg/mL] | MIC [13] [µg/mL] | MIC [14] [µg/mL] | MIC [15] [µg/mL] | MIC [16] [µg/mL] | other results
1 | CCCOC(=O)[C@@H](F)[C@@H](Br)C(=O)OCCC (relative stereo) | 40 (≈ 134 µM) | 5 | < 1 | 5 | 14 | 18 (≈ 60.2 µM) | 14 | 2 (≈ 6.69 µM) | 18 | 3 (≈ 10 µM) | 60 | < 1 | 3 (≈ 10 µM) | 4 (≈ 13.4 µM) | 14 | 14 | –
2 | CCOC(=O)[C@H](F)[C@@H](Br)C(=O)OCC (relative stereo) | 20 (≈ 73.8 µM) | 2 | < 1 | 5 | 6 | 18 (≈ 66.4 µM) | 9 | 2 (≈ 7.38 µM) | 20 | 4 (≈ 14.8 µM) | 30 | 2 (≈ 7.38 µM) | 4 (≈ 14.8 µM) | 7 (≈ 25.8 µM) | 14 | 5 | –
3 | CC1/C=C/C=C/C=C/C=C/C=C/C=C/C=C/C(OC2O[C@H](C)[C@@H](O)[C@H](N)[C@@H]2O)CC(O)C(C(=O)O)C(O)CC(=O)CC(O)CC(O)CC(O)CC(=O)CCCC(=O)CC(=O)OC1C(C)CC(C)C(O)CC(=O)c1ccc(N)cc1 (stereo partly drawn) | 8 (≈ 7.21 µM) | < 1 | < 1 | < 1 | < 1 | 2 (≈ 1.8 µM) | 2 | 3 (≈ 2.7 µM) | 5 | < 1 | 10 | < 1 | < 1 | < 1 | 2 | 9 | –
4 | CCOC(=O)[C@@H](F)[C@@H](Br)C(=O)OCC (relative stereo) | 30 (≈ 111 µM) | 5 | 2 (≈ 7.38 µM) | 6 | 5 | 12 (≈ 44.3 µM) | 7 | 3 (≈ 11.1 µM) | 12 | 4 (≈ 14.8 µM) | 40 | 4 (≈ 14.8 µM) | 6 (≈ 22.1 µM) | 12 (≈ 44.3 µM) | 16 | 6 | –
5 | CCCCCOC(=O)[C@H](F)[C@@H](Br)C(=O)OCCCCC (relative stereo) | – | – | 12 (≈ 33.8 µM) | – | – | – | – | 40 (≈ 113 µM) | – | – | – | – | – | – | – | – | inhibition [17]: inactive; inhibition [18]: inactive; inhibition [19]: inactive; inhibition [20]: inactive; inhibition [21]: inactive; inhibition [22]: inactive; inhibition [23]: inactive; inhibition [24]: inactive; inhibition [25]: inactive; inhibition [26]: inactive; inhibition [27]: inactive; inhibition [28]: inactive; inhibition [29]: inactive; inhibition [30]: inactive
6 | COC(=O)/C=C(\Br)C(=O)OC | 18 (≈ 80.7 µM) | 3 | < 1 | 14 | 4 | 14 (≈ 62.8 µM) | 14 | 3 (≈ 13.5 µM) | 16 | 12 (≈ 53.8 µM) | 20 | 3 (≈ 13.5 µM) | 5 (≈ 22.4 µM) | 18 (≈ 80.7 µM) | 20 | 9 | –
7 | COC(=O)C#CC(=O)OC | – | – | 40 (≈ 281 µM) | – | 30 | – | – | – | – | – | – | 8 (≈ 56.3 µM) | 70 (≈ 493 µM) | – | – | – | inhibition [17]: inactive; inhibition [19]: inactive; inhibition [20]: inactive; inhibition [21]: inactive; inhibition [22]: inactive; inhibition [23]: inactive; inhibition [24]: inactive; inhibition [25]: inactive; inhibition [27]: inactive; inhibition [28]: inactive; inhibition [31]: inactive; inhibition [29]: inactive
8 | C[C@@H]1[C@H](O)[C@@H](C)/C=C/C=C/C=C/C=C/C=C/C=C/C=C/[C@H](O[C@@H]2O[C@H](C)[C@@H](O)[C@H](N)[C@@H]2O)C[C@@H]2O[C@](O)(C[C@@H](O)C[C@@H](O)[C@H](O)CC[C@@H](O)C[C@@H](O)CC(=O)O[C@H]1C)C[C@H](O)[C@H]2C(=O)O [AMPHOTERICIN B] | < 1 | < 1 | < 1 | < 1 | < 1 | < 1 | < 1 | < 1 | < 1 | < 1 | < 1 | < 1 | < 1 | < 1 | < 1 | < 1 | –

— ChEMBL document CHEMBL3244142, “Antifungal properties of 2-bromo-3-fluorosuccinic acid esters and related compounds” (1977)
